# From article PMC11062580 (Science Advances, 2024)
# How the values were obtained:
# [1] = system: tau aggregation; conditions: phase 2 (curcumin) and phase 3 (methylene blue/LMTX) trials; cited from earlier work
# [2] = system: tau K18^+ fibrils; test: Dot blot with anti-amyloid OC antibody; type: biochemical; conditions: 7-DP 2.5-100 μM or MNPs-DP 0.005-0.02 mg/ml, 24 h
# [3] = system: AD tau fibrils; test: TEM of AD-extracted tau fibrils after treatment; type: biochemical; conditions: 0.02 mg/ml (86 μM 7-DP for MNPs-DP), 48 hours, 37°C; n = 10 images
# [4] = system: C57BL/6J mice brain; test: BBB penetration, Fe in brain by ICP-MS; type: in vivo, mouse; conditions: 10 mg/kg tail vein with intranasal mannitol; 2 hours; n = 3 per group
# Outline: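 Wild-type C57BL/6J mice aged 2 months received 20 μl of 2% mannitol intranasally, then test nanoparticles at 10 mg/kg by tail vein; controls received PBS. Mice were euthanized after 2 h and perfused. Half-brains were dried at 105°C, digested in concentrated HNO3/HCl at 80°C for 2 h and diluted. Fe was quantified by ICP-MS.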
# [5] = system: phosphorylated tau (ptau) pSer^202/Thr^205; test: AT8 immunohistochemistry of hippocampus; type: in vivo, mouse; conditions: 10 mg/kg i.v. weekly for 10 weeks; n = 6 per group
# Outline: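 PS19 mice seeded stereotaxically with 1.5 µl recombinant K18+ tau fibril seeds (5 µg/µl). Dosing began 2 weeks later: tail-vein 10 mg/kg weekly for 10 weeks, with intranasal mannitol; vehicle was PBS. Brain sections were stained with AT8 (pSer202/Thr205) at 4°C overnight, then biotinylated anti-mouse secondary (1:1000, 1 h, 37°C). AT8-positive staining was quantified in hippocampal CA1 and CA3.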
# [6] = system: tau K18^+ fibrils; test: TEM of preformed tau K18+ fibrils after treatment; type: biochemical; conditions: 7-DP 2.5-100 μM or MNPs-DP 0.005-0.02 mg/ml, 24 hours
# [7] = system: PS19 mice; test: Novel object recognition test; type: in vivo, mouse; conditions: 10 mg/kg i.v. weekly for 10 weeks, n = 13
# Outline: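 PS19 mice seeded with K18+ fibrils, then weekly i.v. 10 mg/kg for 10 weeks with intranasal mannitol; PBS vehicle. Arena habituation was 10 min, 24 h before testing. Acquisition: two identical objects, 10 min. After 90 min in the home cage, retention: one familiar and one novel object, 10 min. Exploration was nose, mouth or forepaw contact. DR = TC/(TR + TC); […].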
# [8] = system: PS19 mice; test: Barnes maze test; type: in vivo, mouse; conditions: 10 mg/kg i.v. weekly for 10 weeks
# Outline: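 Mice were seeded with K18+ fibrils (2-month males, 6-month females) and given weekly tail-vein 10 mg/kg for 10 weeks plus intranasal mannitol; PBS vehicle; C57BL/6J controls. Maze had 20 holes with an escape box. Acquisition was 10 trials (2/day, 15-min interval, 2 min each). Probe came 1 day later: tunnel replaced, 90 s, with primary latency and target-hole entries. Testing was blinded and randomized.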
# [9] = system: PS19 mice; test: H&E histology of major organs; type: in vivo, mouse; conditions: 10 mg/kg i.v. weekly for 10 weeks
# Outline: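 Seeded PS19 mice were treated weekly i.v. at 10 mg/kg for 10 weeks with intranasal mannitol. Heart, liver, spleen, lung and kidney (n = 3) were fixed in 4% buffered formalin at 4°C overnight and embedded in paraffin. Sections of 5 µm were stained with hematoxylin and eosin.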
# [10] = system: tau K18^+ fibrils; test: ThT fragmentation assay of preformed tau K18+ fibrils; type: biochemical
# [11] = system: PS19 mice; test: Serum AST as index of hepatic toxicity; type: in vivo, mouse; conditions: 10 mg/kg i.v. weekly for 10 weeks; n = 13; ELISA
# [12] = system: tau K18^+ fibrils; test: TEM of tau K18+ aggregation with inhibitor; type: biochemical; conditions: 20 μM tau K18+, 48 h; 5-100 μM peptide or MNPs-DP 0.005-0.04 mg/ml
# Outline: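 Recombinant tau K18+ (20 µM final, PBS pH 7.4) was aggregated with 40 µM ThT, 15 µM heparin and 1 mM DTT at 37°C with 700 rpm double orbital shaking. Test peptide was at 5–100 µM; nanoparticles at 0.005–0.04 mg/ml. For TEM, 6 µl sample went on glow-discharged carbon grids for 5 min, then 2% uranyl acetate for 2 min.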
# [13] = Body weight of PS19 mice; type: in vivo, mouse; conditions: 10 mg/kg i.v. weekly for 10 weeks, with intranasal mannitol; n = 13 per group
Molecule,clinical efficacy [1],binding of anti-amyloid OC antibody to tau K18+ fibrils [2],fragmentation of AD-extracted tau fibrils by MNPs-DP or MNPs [3],BBB penetration [4],AT8-positive tau pathology in hippocampus CA1 and CA3 [5],dose-dependent number/abundance of tau K18+ fibrils under TEM [6],exploration of novel versus familiar object ([7]; 90-min interval),discriminatory index (DI) ([7]; versus vehicle),discriminatory ratio (DR) ([7]; versus vehicle),"memory function in probe trial, overall ([8]; compared with PBS-treated PS19 mice)","latency time to find escape hole, learning period ([8]; n = 13, 6 days)","histology of liver, spleen, heart, lung, kidney ([9]; H&E, n = 3, 100 day post-injection)",overall toxicity after 10 weeks ([9]; PS19 mice),"fragmentation of preformed tau K18+ fibrils, MNPs-DP and MNPs (ThT) ([10]; 20 μM tau K18+ fibrils, MNPs-DP or MNPs 0.02 mg/ml, added at 10 hours, reference 50 μM 7-DP)","dose-dependent ThT fluorescence intensity of tau K18+ fibrils ([10]; 7-DP 2.5-100 μM or MNPs-DP 0.005, 0.01, 0.02 mg/ml)",serum AST levels [11],counts and length of tau K18+ fibrils (TEM) [12],body weight of PS19 mice [13]
COc1cc(/C=C/C(=O)CC(=O)/C=C/c2ccc(O)c(OC)c2)ccc1O [curcumin],have yet to show efficacy in treating disease,–,–,–,–,–,–,–,–,–,–,–,–,–,–,–,–,–
"CN(C)c1ccc2nc3ccc(=[N+](C)C)cc-3sc2c1 [methylene blue/LMTX, methylene blue]",have yet to show efficacy in treating disease,–,–,–,–,–,–,–,–,–,–,–,–,–,–,–,–,–
MNPs-D-TLKIVWC [MNPs-DP],–,decrease of binding to anti-amyloid OC antibody,fragmented AD-extracted tau fibrils after a 48-hour incubation,can cross the BBB,significantly limited tau pathology in both the CA1 and CA3 regions,reduction of the abundance of tau K18^+ fibrils and a concurrent increase in the number of globular species,explored the novel object significantly longer than the familiar one,appeared to significantly improve the discriminatory index,appeared to significantly improve the discriminatory index (DI; Fig. 5G) and discriminatory ratio (DR),comparable performance to WT mice and a significant improvement in memory function compared with PBS-treated PS19 mice,learned a new task quicker with a shorter latency time to find the escape hole compared to the vehicle- or naked MNP-treated PS19 mice,no evidence of toxic changes or cell death in cellular structures,without apparent toxic side effects in other body systems,fragmented preformed tau K18^+ fibrils as evidenced by the decrease of ThT signal,reduction of ThT fluorescence intensity,comparable to the vehicle groups,reduced the length of tau fibrils in a dose-dependent manner,consistent increase in body weights
